Results: article PMC3215888 (Cancer Chemotherapy and Pharmacology, 2011)
Read-outs that look alike come from different tables or passages of the source.

Legend:
[1] = system: TC-71 Ewing sarcoma cell line; assay: DIMSCAN in vitro testing, 96 h; format: cell-based; settings: for IC50: TC-71, 96 h
Procedure, shortened: (§1)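 Neuroblastoma and Ewing sarcoma lines, STR-verified and maintained as in the originators' reports. Exposed for 96 h to test compound (DMSO stock diluted in medium) at 1 nM–10 μM. Viable cells quantified by fluorescein diacetate fluorescence with DIMSCAN digital image microscopy. Absolute IC50 = concentration giving 50% growth inhibition vs controls. Relative IC50 = concentration giving 50% of the maximum inhibitory effect.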

[2] = system: CHLA-122 neuroblastoma cell line; assay: DIMSCAN in vitro testing, 96 h; format: cell-based; settings: for IC50: Neuroblastoma cell, 96 h
Procedure, shortened: as §1

[3] = system: SMS-LHN neuroblastoma cell line; assay: DIMSCAN in vitro testing, 96 h; format: cell-based; settings: for IC50: Neuroblastoma cell, 96 h
Procedure, shortened: as §1

[4] = system: SMS-MSN neuroblastoma cell line; assay: DIMSCAN in vitro testing, 96 h; format: cell-based; settings: for IC50: Neuroblastoma cell, 96 h
Procedure, shortened: as §1

[5] = system: Rh65 ALV Rhabdomyosarcoma xenograft; format: in vivo, mice
Procedure, shortened: (§2)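 Female CB17 scid mice bearing subcutaneous tumors, 10 per group. Dosed by oral gavage twice daily, 5 days weekly for 6 weeks, at 20.8, 10.4, 5.2 or 2.6 mg/kg, in 10% 2-hydroxypropyl-β-cyclodextrin/1% sodium bicarbonate. Event = quadrupled tumor volume; EFS by Kaplan–Meier, exact log-rank test. Per-mouse scores PD/SD/PR (≥50% regression)/CR (<0.10 cm3)/MCR; group median reported. PR, CR and MCR count as objective responses.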

[6] = system: NB-SD Neuroblastoma xenograft; format: in vivo, mice
Procedure, shortened: as §2

[7] = system: SK-N-AS Neuroblastoma xenograft; format: in vivo, mice; settings: 20.8 mg/kg
Procedure, shortened: as §2

[8] = system: ALL-19 ALL B-precursor xenograft; assay: ALL xenograft; format: in vivo, mice
Procedure, shortened: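 Female NOD/scid mice inoculated intravenously with leukemia cells, 8 per group. Test compound suspended in 10% 2-hydroxypropyl-β-cyclodextrin/1% sodium bicarbonate in water. Given by oral gavage twice daily, 5 days weekly for 3 weeks, at 20.8, 10.4, 5.2 or 2.6 mg/kg. Blood %hCD45 of leukocytes tracked; event = hCD45 reaching 25%. EFS by Kaplan–Meier, exact log-rank vs controls. Median group response from individual scores.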

[9] = Plasma pharmacokinetics after a single oral dose, LC/MS/MS; format: in vivo, non-tumored scid mice; settings: scid, mouse
[10] = patients, 50 mg BID for 7 days; cited from earlier work

## COc1cc(Nc2ncc3c(n2)-c2ccc(Cl)cc2C(c2c(F)cccc2OC)=NC3)ccc1C(=O)O [MLN8237]
[1]; read-out: Absolute IC50
  IC50: 102 nM
[1]; read-out: Relative IC50
  IC50: 100 nM
[1]; TC-71, minimum T/C
  Ymin: 10.0%
[2]; CHLA-122, minimum T/C
  Ymin: 0.6%
[2]; read-out: Absolute IC50
  IC50: 19 nM
[2]; read-out: Relative IC50
  IC50: 17 nM
[3]; read-out: Absolute IC50
  IC50: 32 nM
[3]; read-out: Relative IC50
  IC50: 20 nM
[3]; SMS-LHN, minimum T/C
  Ymin: 25.1%
[4]; read-out: Absolute IC50
  IC50: 22 nM
[4]; read-out: Relative IC50
  IC50: 17 nM
[4]; SMS-MSN, minimum T/C
  Ymin: 16.1%
[5]; 2.6 mg/kg
  EFS T/C: 2.1
  EFS activity: Int
  Estimate of median time to event: 22.9 days
  Median group response: PD2 (if the TGD value >1.5, the mouse was considered PD2)
  Response activity: Int
  Tumor volume T/C: 0.31
  Median RTV/hCD45 at end of study: >4
[5]; 5.2 mg/kg
  EFS T/C: 3.7
  EFS activity: Int
  Estimate of median time to event: 39.3 days
  Median group response: PD2 (if the TGD value >1.5, the mouse was considered PD2)
  Response activity: Int
  Tumor volume T/C: 0.19
  Median RTV/hCD45 at end of study: >4
[5]; 10.4 mg/kg
  EFS T/C: >3.9
  EFS activity: Int
  Median group response: PD2 (if the TGD value >1.5, the mouse was considered PD2)
  Response activity: Int
  Tumor volume T/C: 0.11
  Median RTV/hCD45 at end of study: 3.2
[5]; 20.8 mg/kg
  EFS T/C: >3.9
  EFS activity: High
  Median group response: MCR
  Response activity: High
  Tumor volume T/C: 0.01
  Median RTV/hCD45 at end of study: 0.0
[6]; 2.6 mg/kg
  EFS T/C: 1.6
  EFS activity: Low
  Estimate of median time to event: 15.2 days
  Median group response: PD1 (if the TGD value ≤1.5, that mouse was considered PD1)
  Response activity: Low
  Tumor volume T/C: 0.59
  Median RTV/hCD45 at end of study: >4
[6]; 5.2 mg/kg
  EFS T/C: 2.2
  EFS activity: Int
  Estimate of median time to event: 20.9 days
  Median group response: PD2 (if the TGD value >1.5, the mouse was considered PD2)
  Response activity: Int
  Tumor volume T/C: 0.60
  Median RTV/hCD45 at end of study: >4
[6]; 10.4 mg/kg
  EFS T/C: 3.9
  EFS activity: Int
  Estimate of median time to event: 37.5 days
  Median group response: PD2 (if the TGD value >1.5, the mouse was considered PD2)
  Response activity: Int
  Tumor volume T/C: 0.50
  Median RTV/hCD45 at end of study: >4
[6]; 20.8 mg/kg
  EFS T/C: >4.4
  EFS activity: High
  Response activity: Int
  Tumor volume T/C: 0.47
  Median RTV/hCD45 at end of study: 0.9
[7]
  EFS T/C: 1.4
  EFS activity: Low
  Estimate of median time to event: 7.6 days
  Median group response: PD1 (if the TGD value ≤1.5, that mouse was considered PD1)
  Response activity: Low
  Tumor volume T/C: 0.71
[7]; RTV
  Median RTV/hCD45 at end of study: >4
[8]; 2.6 mg/kg
  EFS T/C: 1.0
  EFS activity: Low
  Estimate of median time to event: 2.6 days
  Median group response: PD1 (if the TGD value ≤1.5, that mouse was considered PD1)
  Response activity: Low
  Median RTV/hCD45 at end of study: >25%
[8]; 5.2 mg/kg
  EFS T/C: 9.2
  EFS activity: Int
  Estimate of median time to event: 22.9 days
  Median group response: PD2 (if the TGD value >1.5, the mouse was considered PD2)
  Response activity: Int
  Median RTV/hCD45 at end of study: >25%
[8]; 10.4 mg/kg
  EFS T/C: 14.9
  EFS activity: Int
  Estimate of median time to event: 37.2 days
  Response activity: High
  Median RTV/hCD45 at end of study: >25%
[8]; 20.8 mg/kg
  EFS T/C: 16.8
  EFS activity: Int
  Estimate of median time to event: 41.8 days
  Response activity: High
  Median RTV/hCD45 at end of study: >25%
[9]; oral, 10 mg/kg
  concentration at 12 h: 1200 nM
[9]; oral, 10.4 mg/kg
  concentration at 12 h: 1200 nM
[9]; po, 10 mg/kg
  AUC(0-t): 39 µM·h
[9]; po, 10 mg/kg, C max, single oral 10 mg/kg, mice
  Cmax: 15800 nM
[9]; po, 10.4 mg/kg
  AUC(0-t): 60.3 µM·h
  Cmax: 24800 nM
  Tmax: 30 min
[9]; po, 20.8 mg/kg
  AUC(0-t): 78.4 µM·h
  Tmax: 30 min
  concentration at 12 h: 1800 nM
[10]
  average trough concentrations: exceeded 1 μM
